Most compounds without a hit are left out; they make up all but 2.2% or so of the library.
HNF4A DNA FP: change in binding of human HNF4A to DNA, primary screen, biochemical, fluorescence polarization, FITC-DNA. Hepatocyte nuclear factor 4-alpha (Homo sapiens), P41235. 1 h. activity change, % at 10 µM. 0.3% of 360,000 active; in the data active = activity change above about 30%, passing the limit was not always enough
Target sequence (P41235 whole entry, looked up): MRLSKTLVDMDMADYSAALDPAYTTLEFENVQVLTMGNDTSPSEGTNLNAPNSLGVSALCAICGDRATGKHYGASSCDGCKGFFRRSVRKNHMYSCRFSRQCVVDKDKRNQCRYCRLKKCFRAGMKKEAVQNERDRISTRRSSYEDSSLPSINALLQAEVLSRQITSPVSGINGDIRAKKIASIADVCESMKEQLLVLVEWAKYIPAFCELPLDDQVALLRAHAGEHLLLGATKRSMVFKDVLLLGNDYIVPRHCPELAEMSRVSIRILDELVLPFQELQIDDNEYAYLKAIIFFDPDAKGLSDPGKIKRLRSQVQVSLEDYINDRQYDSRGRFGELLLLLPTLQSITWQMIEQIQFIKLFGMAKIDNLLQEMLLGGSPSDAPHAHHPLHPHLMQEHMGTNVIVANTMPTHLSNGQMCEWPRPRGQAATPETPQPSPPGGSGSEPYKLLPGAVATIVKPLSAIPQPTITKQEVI
CSN deneddyl inh: inhibitors of CSN-mediated cullin deneddylation, primary screen, biochemical, fluorescence polarization, uHTS; Purified CSN, SCF-Nedd8-OG deneddylation; inhibition, % at 12.5 µM; 0.38% of 360,000 active; AID 651999, 2013;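 active = pattern-corrected inhibition above about 35%, with an unprinted fluorescence ratio check between 0.5 and 1.5, limit read from the data, passing the limit was not always enough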
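Assay system: HEK293T-derived human Csn5 enzyme; quantity: 0.24 nM enzyme; medium: Tris/NaCl/DTT buffer, pH 7.5; also added: substrate SCFSkp2-Nedd8OG, 10 nM; doses: 12.5 µM compound; schedule: 90 min reaction at room temperature; signal: FP; read-out: % inhibition of substrate cleavage by Csn5; benchmarks: substrate-only high control, full reaction low control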
Exocytosis inh: LAMP-1 surface exposure blockers, TALL-104 cells – cell-based, flow cytometry, MLPCN library, primary screen | 0.66% of 360,000 active | AID 651702, 2012 | TALL-104 LAMP-1 surface exposure; cells stimulated with thapsigargin and PMA | inhibition, % at 10 µM;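 active = inhibition above about 55%, limit read from the data; inconclusive = no clear call, values can overlap the other calls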
Myeloid diff MLP: induction of myeloid progenitor differentiation, primary screen, cell-based, flow cytometry, MLPCN library; ER-HoxA9 myeloid progenitors, lysozyme-GFP differentiation; calls only at 10 µM; 1% of 360,000 active; AID 624256, 2012;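 active = normalized GFP-positive differentiation at or above the plate's own cutoff, the solvent-only control mean plus 3 SD; inconclusive = no clear call, values can overlap the other calls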;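 also: cells exposed to compound for four days before flow analysis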
Granule exo CP1: inhibitors of lytic granule exocytosis, confirmation, TALL-104 cells, flow cytometry, Cherry Pick01. shares compounds with Exocytosis inh. LAMP-1 externalization; stimulated with PMA plus thapsigargin. inhibition, % at 10 µM. 11% of 1,500 active; in the data active = inhibition above about 60%
A number is an active result; . = inactive; ? = inconclusive; / = no result given; + = active, no number.

SMILES | HNF4A DNA FP | CSN deneddyl inh | Exocytosis inh | Myeloid diff MLP | Granule exo CP1
CCCCn1c(-c2nonc2NC(=O)c2ccccc2Cl)nc2ccccc21 | . | . | 77 | + | .
COc1ccc(CNC2CCN(Cc3ccccc3)CC2)cc1 | . | . | 60 | . | .
CCOC(=O)Nc1ccc2c(c1)N(C(=O)CCN(CC)CC)c1ccccc1S2=O (centres undefined) | . | . | 73 | . | .
COc1ccc2c(ccc[n+]2CC(=O)c2ccccc2)c1 | . | . | . | . | /
Cc1cccc(S(=O)(=O)Nc2ccc(-c3nc4ccc(C)cc4s3)cc2)c1 | . | . | 75 | . | .
Cc1cccn2c(=O)c3cc(C(=O)NCCc4ccccc4)sc3nc12 | . | . | 92 | . | .
CCOc1ccc(NC(=O)C2C(c3ccccc3)C2(Cl)Cl)cc1 (centres undefined) | . | . | 81 | . | .
O=C(c1ccccc1)c1ccc2c(c1)OCCOCCOCCOCCO2 | . | . | 72 | . | .
CCOc1ccc(C(=O)CCN2CCCCCC2)cc1 | . | . | 101 | . | 64
O=C(NCc1ccc2c(c1)OCO2)C12CN(Cc3ccccc3)CC1C(c1cccc([N+](=O)[O-])c1)=NO2 (centres undefined) | . | . | 100 | . | .
c1ccc(CNc2nc(N3CCN(Cc4ccccc4)CC3)nc3ccccc23)cc1 | . | . | 101 | . | .
C#CCOc1ccc(CNC[C@H]2O[C@@H](n3ccc(N)nc3=O)[C@H](O)[C@@H]2O)cc1 | . | . | . | . | /
Cc1ccccc1C(=O)NCC(=O)OC(C)C(=O)NC(C)CCc1ccccc1 (centres undefined) | . | . | . | . | /
C=CCN1C(=O)/C(=C/c2ccc(OCC(=O)O)cc2)S/C1=N/c1nccs1 | . | . | . | . | /
CCC/C(O)=C1\C(=O)CC(c2ccccc2)CC1=NCCc1c(C)[nH]c2ccc(C)cc12 (centres undefined) | . | . | . | . | /
Cc1c(CN2CCC(CO)(CCOc3ccccc3)CC2)[nH]c2c(Cl)cccc12 | . | . | 92 | . | .
Cc1[nH]c(=O)[nH]c(=O)c1Sc1ccccc1[N+](=O)[O-] | . | . | . | . | /
Cc1cc2nc(/C=C/c3cccnc3)[nH]c2cc1C | . | . | 58 | / | .
CC1CCCC(C)N1C(=O)COC(=O)c1c[nH]c2ccccc12 (centres undefined) | . | . | . | . | /
CCN(C(=O)c1ccc2c(c1)OCO2)C12CC3CC(CC(C3)C1)C2 | . | . | . | . | /
C#CCOCCOCCOCCNc1nc(N2CCN(C(=O)CCCCCCCCCCNC(=O)[C@@H](CCSC)n3cc(CCO)nn3)CC2)nc(N2CCN(C(=O)CCCCCCCCCCNC(=O)[C@H](CO)n3cc(CCCCCN)nn3)CC2)n1 | . | . | . | . | /
O=S(=O)(CC(CN1CCCCC1)N1CCCCC1)c1ccc2ccccc2c1 (centres undefined) | . | . | 68 | ? | .
COc1ccc(NC(=O)C2C(c3ccccc3)C2(Cl)Cl)c(OC)c1 (centres undefined) | . | . | 66 | . | .
O=C(CCCOc1ccc(Cl)cc1Cl)NCCCn1ccnc1 | . | . | . | . | /
COc1cccc(CNC(=O)CN2C(=O)CCSc3ccc(S(=O)(=O)N4CCCC4)cc32)c1 | . | . | . | ? | /
SMILES | HNF4A DNA FP | CSN deneddyl inh | Exocytosis inh | Myeloid diff MLP | Granule exo CP1
Cc1nn2c(-n3ccnc3C)c3c(nc2c1-c1ccccc1)CCC3 | . | . | . | . | /
Cc1ccc(S(=O)(=O)N2CCN(C3CC4CCC3C4)CC2)cc1 (centres undefined) | . | . | . | . | /
CCn1nc(C)cc1C(=O)NC1CCCc2c1cnn2-c1ccc(C)c(C)c1 (centres undefined) | . | . | 60 | . | .
CCOC(=O)c1c(N2CCN(c3ccccc3)CC2)cc(C)nc1C | . | . | 62 | . | .
Cc1ccc(N2CC(C(=O)NC3CCC(C)CC3)CC2=O)cc1 (centres undefined) | . | . | . | . | /
Cc1ccc(NS(=O)(=O)c2cc(C(=O)NCc3cccnc3)ccc2C)cc1 | . | . | 63 | . | .
OCC1(CCOc2ccccc2)CCN(Cc2ccccc2OC(F)F)CC1 | . | . | . | . | /
c1ccc(CNc2ncnc3ccccc23)cc1 | . | . | . | . | /
CCCN1CCN(CCCNC(=O)c2cc3c(s2)-c2c(C)cccc2OC3)CC1 | . | . | 64.7 | . | .
Cc1ccc2nc(C)c(CN3CCN(c4ccc([N+](=O)[O-])cc4Cl)CC3)n2c1 | . | . | 72 | ? | .
COc1ccc(-n2sc3ccccc3c2=O)cc1 | . | . | 84 | . | 100
O=C(COC(=O)c1nc(Cl)c(Cl)c(Cl)c1Cl)NCc1ccccc1 | . | . | . | . | /
COc1ccc(CC(=O)Nc2nc(-c3ccccc3)c(C(C)=O)s2)cc1OC | . | . | 78 | . | .
CC(=O)Nc1ccc2sn(-c3ccccc3)c(=O)c2c1 | . | . | 60 | . | 94
CCc1ccc(NC(=O)CSc2nnc(CNC(=O)c3cccs3)o2)cc1 | . | . | . | . | /
CC1(C(=O)NS(=O)(=O)Cc2ccccc2)CCN1C(=O)C1(c2ccc(Cl)cc2)CC1 (centres undefined) | . | . | . | . | /
COc1ccccc1Nc1nc(NCc2ccco2)c2ccccc2n1 | . | . | 99 | . | .
CCCCC[C@@H](C)N1C[C@@H](COCc2ccccc2)Oc2cc(N3CC[C@H](N(C)C)C3)ccc2S1(=O)=O | . | . | 56 | . | 69
O=C1CCC[C@@H]2C[C@@]3(C[C@@H]4CCN1[C@H]24)Nc1cc(Cl)ccc1NC3=NC1CCCCC1 | . | . | 76 | . | .
C=CCOc1ccccc1CN1CCC(CO)(CCOc2ccccc2)CC1 | . | . | 69 | . | .
COc1ccc(CCNC(=O)c2cc3c(=O)n4cccc(C)c4nc3n(CC3CCCO3)c2=N)cc1 (centres undefined) | . | . | 62 | . | .
COc1ccc(CN(C)CC2CCCN(CCc3ccc(F)cc3)C2)c(OC)c1OC (centres undefined) | . | . | 70 | . | .
C[C@H](CO)N1C[C@H](C)[C@@H](CN(C)S(C)(=O)=O)Oc2ccc(N(C)C)cc2C1=O | . | . | 60 | . | .
Cc1onc(-c2c(Cl)cccc2Cl)c1C(=O)NCCc1ccncc1 | . | . | . | . | /
COc1ccccc1C(=O)N/C(=C\c1cn(C)c2ccccc12)C(=O)NCCCn1ccnc1 | . | . | 67 | . | .
Cc1ccc(S(=O)(=O)N(CC(O)CN2CCOCC2)c2cccc([N+](=O)[O-])c2)cc1 (centres undefined) | . | . | . | . | /
O=C(CCN1CCc2ccccc2CC1)c1ccc2c(c1)OCCO2 | . | . | 101 | . | 78
CCOC(=O)C1CCCC12Nc1cccc3cccc(c13)N2 (centres undefined) | . | . | 86 | . | .
C=CCSc1nc2sc(C)c(C)c2c(=O)n1CC=C | . | . | . | . | /

Assay outcomes (PubChem)
